Active and inactive are the calls of the source. The rule behind the calls is not given here.
What was measured:
[1] = tested on: Syncephalastrum racemosum; assay: Antifungal activity against Syncephalastrum racemosum RCMB 005003 at 10 mg/ml after 3 to 4 days by agar well diffusion method; assay type: functional, organism-based
Outline: (§1)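 Patient-isolated fungi, purified by single-spore isolation, were grown 3–4 days in Sabouraud dextrose broth to about 10^5 CFU/mL. 0.1 mL was spread on Sabouraud dextrose agar. Wells were sealed at the bottom with 0.8% soft agar and loaded with 100 μL sample (10 mg/mL, DMSO); DMSO was the control. Incubated 30 °C, 3–4 days. Zone read three times by caliper and averaged; mean ± SD.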

[2] = tested on: Aspergillus fumigatus; assay: Antifungal activity against Aspergillus fumigatus RCMB 002003 at 10 mg/ml after 3 to 4 days by agar well diffusion method; assay type: functional; settings: for zone of inhibition at 10000 µg/mL: read-out: IZ; outline: as §1
[3] = tested on: Staphylococcus aureus; assay: Antibacterial activity against Staphylococcus aureus RCMB 000106 at 10 mg/ml after 24 hrs by diffusion agar technique; assay type: functional; settings: for zone of inhibition at 10000 µg/mL: RCMB 000106, 24 h, read-out: IZ
Outline: (§2)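 Agar well diffusion: 24 h bacterial culture pellets (approx. 10^4–10^6 CFU/mL) spread on nutrient agar, pH 7.0. Wells (6 mm) loaded with 100 μL sample at 10 mg/mL in DMSO; DMSO control. Incubated 37 °C, 24 h. Inhibition zone (mm, beyond well) measured three times by caliper and averaged; three runs per strain; mean ± SD.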

[4] = tested on: Geotrichum candidum; assay: Antifungal activity against Geotrichum candidum RCMB 052006 at 10 mg/ml after 3 to 4 days by agar well diffusion method; assay type: functional; settings: for zone of inhibition at 10000 µg/mL: read-out: IZ; outline: as §1
[5] = tested on: Escherichia coli; assay: Antibacterial activity against Escherichia coli RCMB 000103 at 10 mg/ml after 24 hrs by diffusion agar technique; assay type: functional; settings: for zone of inhibition at 10000 µg/mL: RCMB 000103, 24 h, read-out: IZ; outline: as §2
[6] = tested on: Bacillus subtilis; assay: Antibacterial activity against Bacillus subtilis RCMB 000107 at 10 mg/ml after 24 hrs by diffusion agar technique; assay type: functional; settings: for zone of inhibition at 10000 µg/mL: RCMB 000107, 24 h, read-out: IZ; outline: as §2
[7] = tested on: Pseudomonas aeruginosa; assay: Antibacterial activity against Pseudomonas aeruginosa RCMB 000102 at 10 mg/ml after 24 hrs by diffusion agar technique; assay type: functional; settings: for zone of inhibition at 10000 µg/mL: RCMB 000102, 24 h, read-out: IZ; outline: as §2
[8] = tested on: Candida albicans; assay: Antifungal activity against Candida albicans RCMB 005002 at 10 mg/ml after 3 to 4 days by agar well diffusion method; assay type: functional; settings: for zone of inhibition at 10000 µg/mL: read-out: IZ; outline: as §1
[9] = tested on: Staphylococcus aureus; assay: Antibacterial activity against Staphylococcus aureus RCMB 000106 at 30 ug/ml after 24 hrs by diffusion agar technique; assay type: functional; settings: RCMB 000106, 24 h, read-out: IZ
Outline: (§3)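 Reference antibiotic tested at 30 μg/mL, 100 μL per 6 mm well in agar diffusion on nutrient agar (pH 7.0) seeded with approx. 10^4–10^6 CFU/mL bacteria. Incubated 37 °C for 24 h. Inhibition zone beyond well diameter (mm) read by caliper in triplicate and averaged; mean ± SD.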

[10] = tested on: Bacillus subtilis; assay: Antibacterial activity against Bacillus subtilis RCMB 000107 at 30 ug/ml after 24 hrs by diffusion agar technique; assay type: functional; settings: RCMB 000107, 24 h, read-out: IZ; outline: as §3
[11] = tested on: Escherichia coli; assay: Antibacterial activity against Escherichia coli RCMB 000103 at 30 ug/ml after 24 hrs by diffusion agar technique; assay type: functional; settings: RCMB 000103, 24 h, read-out: IZ
Outline: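 Agar well diffusion on nutrient agar (pH 7.0) spread with centrifuged bacterial pellets from a 24 h culture, about 10^4–10^6 CFU/mL. Wells receive 100 µL of sample in DMSO: tested samples at 10 mg/mL, standard antibiotic at 30 μg/mL, DMSO as control. Incubation is 37 °C for 24 h. Inhibition zone in mm beyond the 6 mm well is measured three times by caliper and averaged. Three runs, mean ± SD.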

[12] = tested on: Pseudomonas aeruginosa; assay: Antibacterial activity against Pseudomonas aeruginosa RCMB 000102 at 30 ug/ml after 24 hrs by diffusion agar technique; assay type: functional; settings: RCMB 000102, 24 h, read-out: IZ; outline: as §3
[13] = tested on: Candida albicans; assay: Antifungal activity against Candida albicans RCMB 005002 at 30 ug/ml after 3 to 4 days by agar well diffusion method; assay type: functional; settings: read-out: IZ
Outline: (§4)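 Reference antifungal tested at 30 μg/mL, 100 μL per well, on Sabouraud dextrose agar spread with 0.1 mL of a fungal culture at about 10^5 CFU/mL. Wells were bottom-sealed with 0.8% soft agar. Incubated 30 °C, 3–4 days. Inhibition zone (mm) measured three times by caliper and averaged; mean ± SD.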

[14] = tested on: Syncephalastrum racemosum; assay: Antifungal activity against Syncephalastrum racemosum RCMB 005003 at 30 ug/ml after 3 to 4 days by agar well diffusion method; assay type: functional; settings: read-out: IZ; outline: as §4
[15] = tested on: Aspergillus fumigatus; assay: Antifungal activity against Aspergillus fumigatus RCMB 002003 at 30 ug/ml after 3 to 4 days by agar well diffusion method; assay type: functional; settings: read-out: IZ; outline: as §4
[16] = tested on: Geotrichum candidum; assay: Antifungal activity against Geotrichum candidum RCMB 052006 at 30 ug/ml after 3 to 4 days by agar well diffusion method; assay type: functional; settings: read-out: IZ; outline: as §4

SMILES | inhibition zone (IZ) [1] | zone of inhibition at 10000 µg/mL [2] [mm] | zone of inhibition at 10000 µg/mL [3] [mm] | zone of inhibition at 10000 µg/mL [4] [mm] | inhibition zone (IZ) [5] | zone of inhibition at 10000 µg/mL [6] [mm] | inhibition zone (IZ) [7] | zone of inhibition at 10000 µg/mL [8] [mm] | zone of inhibition at 10000 µg/mL [5] [mm] | further results
COc1ccc(-c2cc(-c3cccs3)nc3sc(C(=O)Nn4c(C)cc(C)c(C#N)c4=O)c(N)c23)cc1 | inactive | 11.1 | 13 | 14 | inactive | 14.2 | inactive | 10 |  | 
Cc1cc(C)n(/N=C/c2ccc(F)cc2)c(=O)c1C#N | inactive |  | 14.9 |  | inactive | 15.2 | inactive |  |  | inhibition zone (IZ) [2]: inactive; inhibition zone (IZ) [4]: inactive; inhibition zone (IZ) [8]: inactive
Cc1cc(C)n(N/C=C(\Nn2c(C)cc(C)c(C#N)c2=O)c2ccccc2)c(=O)c1C#N | inactive | 10 | 15 | 12 |  | 13.5 | inactive | 11 | 11.5 | 
CN[C@@H]1[C@H](O[C@H]2[C@H](O[C@H]3[C@H](O)[C@@H](O)[C@H](N=C(N)N)[C@@H](O)[C@@H]3N=C(N)N)O[C@@H](C)[C@]2(O)C=O)O[C@@H](CO)[C@H](O)[C@H]1O [STREPTOMYCIN] |  |  |  |  |  |  |  |  |  | zone of inhibition at 30 µg/mL [9]: 25 mm; zone of inhibition at 30 µg/mL [10]: 29 mm; zone of inhibition at 30 µg/mL [11]: 25 mm; zone of inhibition at 30 µg/mL [12]: 24 mm
Cc1cc(C)n(N)c(=O)c1C#N | inactive |  | 14 |  |  | 17 |  |  | 22.8 | inhibition zone (IZ) [2]: inactive; inhibition zone (IZ) [4]: inactive; zone of inhibition at 10000 µg/mL [7]: 21.4 mm; inhibition zone (IZ) [8]: inactive
Cc1cc(C)n(N2C(=O)c3ccccc3C2=O)c(=O)c1C#N | inactive | 19.2 | 24.4 | 21.4 |  | 25.4 | inactive | 18.2 | 10.8 | 
Cc1cc(C)n(/N=C/c2c(C)nn(-c3ccccc3)c2Cl)c(=O)c1C#N | inactive | 10.3 |  | 11.5 | inactive |  | inactive | 13.2 |  | inhibition zone (IZ) [3]: inactive; inhibition zone (IZ) [6]: inactive
Cc1cc(C)n(/N=C/c2cccs2)c(=O)c1C#N | inactive | 11 | 14 | 13 | inactive |  |  | 12 |  | inhibition zone (IZ) [6]: inactive; zone of inhibition at 10000 µg/mL [7]: 14 mm
Cc1cc(C)n(NC(=O)C(=O)CC(=O)c2cc3ccccc3o2)c(=O)c1C#N | inactive |  | 20.4 |  |  | 21.8 | inactive |  | 7.4 | inhibition zone (IZ) [2]: inactive; inhibition zone (IZ) [4]: inactive; inhibition zone (IZ) [8]: inactive
Cc1ccc2c(c1)cc(/C=N/n1c(C)cc(C)c(C#N)c1=O)c1nnnn12 | inactive | 15.2 | 23.2 | 18.4 |  | 24.3 | inactive | 15.4 | 11.2 | 
Cc1cc(C)n(/N=C/c2cc3ccccc3n3nnnc23)c(=O)c1C#N | inactive | 11.2 | 18.6 | 13.4 |  | 17.3 | inactive | 11.4 | 9.3 | 
Cc1cc(C)n(NC(=S)Nc2ccccc2)c(=O)c1C#N | inactive | 10.2 | 15 | 12 | inactive | 13.5 | inactive | 11 |  | 
Cc1cc(C)n(/N=C/c2cc3ccccc3nc2Cl)c(=O)c1C#N | inactive | 13.3 |  | 12.4 | inactive |  | inactive | 10.2 |  | inhibition zone (IZ) [3]: inactive; inhibition zone (IZ) [6]: inactive
Cc1ccc2nc(Cl)c(/C=N/n3c(C)cc(C)c(C#N)c3=O)cc2c1 | inactive | 14.5 |  | 13.2 | inactive |  | inactive | 12.4 |  | inhibition zone (IZ) [3]: inactive; inhibition zone (IZ) [6]: inactive
Cc1cc(C)n(NC(=O)Nc2ccccc2)c(=O)c1C#N | inactive | 9.2 | 7.2 | 10.4 |  | 10.4 | inactive | 7.4 | 11.4 | 
Cc1cc(C)n(/N=C/c2cn(-c3ccccc3)nc2-c2cc3ccccc3o2)c(=O)c1C#N | inactive | 14.2 | 21.2 | 16.5 |  | 23.2 | inactive | 15.5 | 11.5 | 
Cc1cc(C)n(N2C(=O)c3c(Br)c(Br)c(Br)c(Br)c3C2=O)c(=O)c1C#N | inactive | 22.5 | 26.4 | 23.5 |  | 26.4 | inactive | 20.2 | 12.6 | 
CCC(C)n1ncn(-c2ccc(N3CCN(c4ccc(OCC5COC(Cn6cncn6)(c6ccc(Cl)cc6Cl)O5)cc4)CC3)cc2)c1=O (centres undefined) [ITRACONAZOLE] |  |  |  |  |  |  |  |  |  | zone of inhibition at 30 µg/mL [13]: 26 mm; zone of inhibition at 30 µg/mL [14]: 22 mm; zone of inhibition at 30 µg/mL [15]: 28 mm; zone of inhibition at 30 µg/mL [16]: 27 mm
Clc1ccccc1C(c1ccccc1)(c1ccccc1)n1ccnc1 [CLOTRIMAZOLE] |  |  |  |  |  |  |  |  |  | zone of inhibition at 30 µg/mL [13]: 18 mm; zone of inhibition at 30 µg/mL [14]: 20 mm; zone of inhibition at 30 µg/mL [15]: 26 mm; zone of inhibition at 30 µg/mL [16]: 23 mm
CC1(C)S[C@@H]2[C@H](NC(=O)Cc3ccccc3)C(=O)N2[C@H]1C(=O)O [PENICILLIN G] |  |  |  |  |  |  |  |  |  | zone of inhibition at 30 µg/mL [9]: 29.5 mm; zone of inhibition at 30 µg/mL [10]: 32.6 mm; zone of inhibition at 30 µg/mL [11]: 33.6 mm; zone of inhibition at 30 µg/mL [12]: 28.3 mm

Reference: ChEMBL document CHEMBL1828592, “Synthesis and anti-microbial activity of some 1- substituted amino-4,6-dimethyl-2-oxo-pyridine-3-carbonitrile derivatives” (2011)
